This data set concerns MS2 coat protein. Description: apparent Kd, MS2 coat protein; higher = weaker binding; RNA-MaP array; FMN 200 µM where present. The gist of the method:
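Apparent Kd: the median of filtered binding-curve fits from single clusters. Designs were transcribed on Illumina sequencing-chip clusters by stalled E. coli RNA polymerase and titrated with SNAP-549-labelled MS2 coat protein from 0.7 or 1.5 nM, doubling to 3 µM, in 100 mM Tris-HCl pH 7.5, 80 mM KCl, 4 mM MgCl2, BSA, DTT, yeast tRNA and Tween-20. Each series ran without and then with constant ligand, and green signal was normalised to red-channel RNA signal and control-cluster median Fmax.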

Setting [1] is: designed as: OFF switch for flavin mononucleotide, no ligand.
The mark [2] stands for this setting: ligand present: flavin mononucleotide, designed as: OFF switch for flavin mononucleotide.
[3] abbreviates: designed as: ON switch for flavin mononucleotide, no ligand.
Setting [4] is: ligand present: flavin mononucleotide, designed as: ON switch for flavin mononucleotide.

In general, apparent Kd refers to the concentration giving half-maximal binding under the conditions of the assay. Turning to “AUCUUGUAAGGAUAUCGUGCAAGUUUCAAAAGAGGCUUGUGCGAGAAGGUACAUGAGGAUCACCCAUGUAGGUU”, the “apparent Kd” value was 0.0262 µM under setting [1] and 0.0713 µM under setting [2].
Turning to “UGUCGGAGCAGAGGAUAUUACAUGAGGAUCACCCAUGUAUGAACCAAUAGCAGGAAACAGCAAUGUAAGAAGGCUGCUCCGACA”, the “apparent Kd” value was 0.0103 µM under setting [1] and 0.0774 µM under setting [2].
The corresponding values for “UGAUAGCACAGAGGAUAUGCGUAUAGUUAUCACUACAUGAGGAUCACCCAUGUAGAAGGCUGUGCUAUCUAAGUCGGAAACGAC” are 0.00585 µM and 0.00611 µM.
As to “UUGGACGUCGUAGGAUAUGUAGGAUAUUCCUACAUGAGGAUCACCCAUGUUGACGUGGAAGAAGGACAGAAGGACGAUGUCCAU”, the “apparent Kd” value reads like this: under setting [3], 0.0553 µM; under setting [4], 0.00463 µM.
Turning to “GAGGUGUUAGGAUAUCGGAGAUGGAGACCGACGGGAUGAGCCGAGAAGGAACAUGAGGAUCACCCAUGUAGGUG”, the “apparent Kd” value reads like this: under setting [1], 0.461 µM; under setting [2], 0.283 µM.
The corresponding values for “AGUAGAUCAGGAUAUACAUAAAUGAUAAUUAUGUACCUUCUACAUGAGGAUCACCCAUGUAGAAGGGAUCUACA” are 0.0131 µM and 0.0119 µM.
With “AAAUUACAUGAGGAUCACCCAUGUUUAAAAAAUAUAGGAUAUGUAAAAAAAAAAAAAAAAACAGAAGGGUAAAAAA”, the “apparent Kd” value under setting [3] is 0.0448 µM and the “apparent Kd” value under setting [4] worked out at 0.042 µM.
Regarding “AGAAGUUUGUAGAAGGACGACUAAUUUGUAUUCGUAGGAUAUACUAUUUACAUGAGGAUCACCCAUGUUUAAAUGGAACAAUGU”, the “apparent Kd” value under setting [1] stood at 0.007 µM and the “apparent Kd” value under setting [2] was found to be 0.0102 µM.
“UUGGACGUCGUACGAUAUGUAGGAUAUUCCUACAUGAGGAUCACCCAUGUUGACAUGGAAGAAGGACAGAAGGACGAUGUCCAU”: the “apparent Kd” value by setting is: under setting [3], 0.151 µM; under setting [4], 0.00561 µM.
On to “GGUGUGCAGCAGGAUAUCCAUCCGCGGUAUGGUGGAGAAGGGCUGACAUGAGGAUCACCCAUGUGCGUCCUAGG”, for which the “apparent Kd” value worked out at 0.0403 µM under setting [1] and 0.133 µM under setting [2].
For “CCAUGGCUGUAAGGAUAUGUCUGACAAAGUCAGACAGAAGGUACAUGAGGAUCACCCAUGUGAAGAAAACCACAUUUGCCAUGG” the same measures were 0.00668 µM and 0.00841 µM.
For “UCGCGGGUGCAGAAGGGAUAGGCCUAUUUUCGUGGUAUCCAAACUUAACAUGAGGAUCACCCAUGUCAGGAUAUGCCCACGCGA” the same measures were 0.00872 µM and 0.0107 µM.
Consider “GGCAAGUGAGGAUAUCACCACGGCGUGGGCACCACGGCCAGUGAGAAGGCACAUGAGGAUCACCCAUGUGAUCA”, for which the “apparent Kd” value turned out to be 0.088 µM under setting [1] and 0.541 µM under setting [2].
In the case of “UGUUGUAUUACAGGAUAUCUAUGAUUUUGAUUUAGAGAAGGGUAUUCACAUGAGGAUCACCCAUGUAUAUACGAGGAAGUUGUG”, the “apparent Kd” value was 0.0512 µM under setting [3] and 0.0544 µM under setting [4].
In the case of “CGCUCAAUUACUUUGAAUAGAAUCAGAAGGCGUUACAUGAGGAUCACCCAUGUUAUGACGUGUAACGAGGAUAUGAAUUGAGCG”, the “apparent Kd” value reads like this: under setting [1], 0.00718 µM; under setting [2], 0.0305 µM.
For “GGUUGGCGAGGAUAUACAUGAGGAUCACCCAUGUGGUCCUGUGGCUGGUAAAACCUUUGUAGAAGGCGCGGGUC” the same measures were 0.215 µM and 0.24 µM.
For “AAAAAACAUGAGGAUCACCCAUGUGAGGAUAUCGGAAAAAAAAAAAAAAAAAAAAAAACGAGAAGGCACAAAAA” the same measures were 0.0608 µM and 0.0717 µM.
Take “UGGUACAUGGGAGGAUAUCCUCAAGAGACAUGAGGAUCACCCAUGUAUUAUAAGCCGAAAGGCAUGGAGAAGGCCCAUGUACCU”: the “apparent Kd” value under setting [3] is 0.0754 µM and the “apparent Kd” value under setting [4] came to 0.0195 µM.
With “GCGCAGCCGGGUGAGGAUAUCGGUGGUAAAACAUGAGGAUCACCCAUGUCCGAAGCUCGGACUUCCGAGAAGGCGCCCAGCUGCA”, the “apparent Kd” value under setting [3] was found to be 0.115 µM and the “apparent Kd” value under setting [4] came to 0.0144 µM.
“UUAUGUCGCGUAGGAUAUCACUAGAGUUGUAAUUUAAUUGUAAUUUCGAUGUGAGAAGGACGUACACAUGAGGAUCACCCAUGU”: the “apparent Kd” value under setting [1] worked out at 0.0195 µM and the “apparent Kd” value under setting [2] turned out to be 0.0163 µM.
The corresponding values for “AGAAACUACGAGAAGGACAUAAAAGGUGCCGCAAACAUGAGGAUCACCCAUGUAGGAUAUCGUAGUUUCAGGAUCGUGAGAUCA” are 0.0284 µM and 0.262 µM.
The corresponding values for “GCGUUACAUGAGGAUCACCCAUGUGAGGAUAUGGUUCGGUACUGUCCUGUCGCGUACUCCAGAAGGCACGUGUG” are 0.0476 µM and 0.104 µM.
Turning to “AGGACCAAAACAUCUACAUGAGGAUCACCCAUGUAUCGUAUGCAGGAUAUCCAUGGGUGGGCAGAGGAGAAGGGCAUUAAAAGA”, the “apparent Kd” value stood at 0.0616 µM under setting [3] and 0.124 µM under setting [4].
With “UGUGGGUGAUCAGGAUAUCCGUAUACAUGAGGAUCACCCAUGUCCUUGCUCAGCCGGGUAAGUUUGGAGAAGGGAUCAUCAAAU”, the “apparent Kd” value under setting [3] was found to be 0.357 µM and the “apparent Kd” value under setting [4] was 0.0321 µM.
Take “UGAAGGUAAGGAUAUACAUGAGGAUCACCCAUGUUGUCAUUUCUGUCUGGGCAGGCAUGUAGAAGGUACCUACA”: the “apparent Kd” value amounted to 0.0264 µM under setting [1] and 0.0873 µM under setting [2].
The corresponding values for “AACAGUACAGGAUAUACAUGAGGAUCACCCAUGUGAGAUUUAAGUGGCGUACCACAAAGUAGAAGGGUACUGGA” are 0.038 µM and 0.187 µM.
In the case of “GCGUAUAUAAGAUUUAUAAAACAGUCAGAAGGUGAUAAGACGACAUGAGGAUCACCCAUGUAAUUCAAGGAUAUGAUAAUGCGC”, the “apparent Kd” value came out at 0.0563 µM under setting [3] and 0.0154 µM under setting [4].
As for “AUGAGGGAAGUAGGAUAUGAUCAAGACAUGAGGAUCACCCAUGUAAUGAGGGUGUGUGUCUUUGUUCAGAAGGACUUGUAUCAA”, the “apparent Kd” value runs as follows: under setting [1], 0.0604 µM; under setting [2], 0.0604 µM.
Regarding “GUCGGAAACGACAAAAGUACCGGAGCAGAAGGCAUGUCAUAAGACAUGAGGAUCACCCAUGUGCAUGAGGAUAUGCUCCGGUAC”, the “apparent Kd” value runs as follows: under setting [3], 0.00545 µM; under setting [4], 0.00468 µM.
The corresponding values for “GCUGUCGCAUGAGGAUAUGGUCAGCUUUGCUGACCAGAAGGCAUGUCAAUAGACAUGAGGAUCACCCAUGUAGUAAAGGCGGCU” are 0.38 µM and 0.0378 µM.
The corresponding values for “GCAACGCCUGACAUGAGGAUCACCCAUGUUAGAUUGUUAUGUCAGGAUAUUGUCGCGAAACGUGAUGAGAAGGGAUAUGUUGCU” are 0.815 µM and 0.0539 µM.
Take “UACAGCUCGACAGGAUAUACAUCACUGCUUCGGCAGUGUAUCUUAAUAACAUGAGGAUCACCCAUGUAGAAGGGUCGAGCUGUA”: the “apparent Kd” value reads like this: under setting [1], 0.0181 µM; under setting [2], 0.0328 µM.
“AAGAAGUCAGGAUAUCCAGCUCGUCACUUGCGUGAUGAGUUGGAGAAGGGACAUGAGGAUCACCCAUGUAAAGU”: the “apparent Kd” value was 0.0569 µM under setting [1] and 0.0555 µM under setting [2].
Turning to “UAUGUUUUAGGAUAUUGUACUGCUGACAUGAGGAUCACCCAUGUAUGCUAACUCGGCUGUCGAGAAGGAGAAUAUG”, the “apparent Kd” value runs as follows: under setting [1], 0.0643 µM; under setting [2], 0.056 µM.
In the case of “UUCAUCAAUGAAGGAUAUCUAUGUCCAACAUGAGGAUCACCCAUGUUGAGGAUCACCUAUGUGUAGGAGAAGGUUAAUAUAACU”, the “apparent Kd” value by setting is: under setting [3], 0.00798 µM; under setting [4], 0.00638 µM.
Turning to “UCACGGUAUGUAGGAUAUGCAUAGCAUUGCUAUGCAGAAGGACAUGAGGAUCACCCAUGUAUGUAUUCCAUACUAAUCCCGUGG”, the “apparent Kd” value is 0.00557 µM under setting [1] and 0.00566 µM under setting [2].
“CCUUGUAGCGGAGGAUAUGGGCCUCACUCAGUCAAAGAGUGAGAAACAUGAGGAUCACCCAUGUCCCAGAAGGCCGCUGCUUGG”: the “apparent Kd” value reads like this: under setting [3], 0.0178 µM; under setting [4], 0.0128 µM.
As to “UUCAGCUCGUGAGGAUAUACAUGUGCUGGAAACAGCACUAUUGUGUUCACAUGAGGAUCACCCAUGUAGAAGGCACGAGCUGAG”, the “apparent Kd” value by setting is: under setting [1], 0.0186 µM; under setting [2], 0.0821 µM.
“AAAAGACAUGAGGAUCACCCAUGUAAAAACAUAGGAGGAUAUGUCUGGAAACUAGACUGGACAGAAGGCCUUUGUC”: the “apparent Kd” value worked out at 0.0333 µM under setting [3] and 0.025 µM under setting [4].
In the case of “UAAAUUAACAAGAAGGCUAACAUGAGGAUCACCCAUGUUGUACAUGGAUAUAGAGGAUAUUGCUAAUAAUUUUUUAUCAUAAUU”, the “apparent Kd” value by setting is: under setting [1], 0.0208 µM; under setting [2], 0.0176 µM.
Consider “AGCGAGCUAGGAUAUACAUGAGGAUCACCCAUGUCUUUUUAGUACUACGGUGGAAGAUGUAGAAGGAGUGAGAA”, for which the “apparent Kd” value by setting is: under setting [1], 0.0951 µM; under setting [2], 0.0683 µM.
As to “GGAUGAGCAAUAGGAUAUGCUGGGAUUGAAUGGGUAGAAGGAUUUCUAGUGGUAAAGACAUGAGGAUCACCCAUGUCGCGGCCC”, the “apparent Kd” value runs as follows: under setting [3], 0.0457 µM; under setting [4], 0.0452 µM.
Consider “AAUAAGUGAGGAUAUACGAAAUAAAUAAAUAAAUAAAUAAAGUAGAAGGCACAUGAGGAUCACCCAUGUAAUAA”, for which the “apparent Kd” value amounted to 0.0346 µM under setting [1] and 0.029 µM under setting [2].
In the case of “GUACAGAAGGAGAAGGGCUAGGAGGUCCAGCUUAUGUGUGUUGCAACAUGAGGAUCACCCAUGUAGCAGGAUAUCCUUUGUACA”, the “apparent Kd” value reads like this: under setting [1], 0.0411 µM; under setting [2], 0.44 µM.
The corresponding values for “ACAUAGUGAGGAUAUGCUGCUCGUCACUUGCGUGAUGAGUAGCAGAAGGCACAUGAGGAUCACCCAUGUAAAAA” are 0.0405 µM and 0.055 µM.
For “GAGCUAUGAGGAUAUGCAUAGAUACGGAUUCGUGUAGUACUACAUGAGGAUCACCCAUGUAGAAGGCGUGGCAG”, the “apparent Kd” value is, setting by setting: under setting [1], 0.0143 µM; under setting [2], 0.0159 µM.
“ACGACGAAAGUCGAACGAUGUAGCAGAAGGACAUGAGGAUCACCCAUGUCAGCUGUAAAAGCCAUGUAGGAUAUGCUACAUCGA”: the “apparent Kd” value turned out to be 0.00351 µM under setting [1] and 0.0044 µM under setting [2].
Take “UGCCGUUUAGGAUAUACAUGAGGAUCACCCAUGUGACAAACAUAUUUUACAAAACCAUGUAGAAGGAAACGGCA”: the “apparent Kd” value was 0.0974 µM under setting [1] and 0.468 µM under setting [2].

The values are drawn from the EternaBench riboswitch data.
